Results from ChEMBL document CHEMBL4334451, “Natural Alkaloid Berberine Activity against Pseudomonas aeruginosa MexXY-Mediated Aminoglycoside Resistance: In Silico and in Vitro Studies” (J Nat Prod, 2019).
The source made the active and inactive calls. The rule behind the calls is not given here.

How the values were obtained:
Format in all cases: protein-complex assay
[1] = target: T1, MexXY/OprM (Pseudomonas aeruginosa (strain ATCC 15692 / DSM 22644 / CIP 104116 / JCM14847 / LMG 12228 / 1C / PRS 101 / PAO1)) (UniProt Q51487+Q9ZNG9+Q9ZNG8); assay: Inhibition of MexXY/OPRM in Pseudomonas aeruginosa C83 assessed as bacterial growth up to 320 ug/ml incubated for 24 to 48 hrs by broth microdilution method
How it was run: (§1)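 Broth microdilution following CLSI guidelines, with P. aeruginosa ATCC 27853 as reference strain. Berberine was tested at 2-fold concentrations from 10 to 320 µg/ml, dissolved in 50% DMSO/50% methanol, with the top concentration set to keep final DMSO close to 1%. Plates were incubated at 37°C and read for visible growth at 24 and 48 h.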

[2] = target: T1, MexXY/OprM (Pseudomonas aeruginosa (strain ATCC 15692 / DSM 22644 / CIP 104116 / JCM14847 / LMG 12228 / 1C / PRS 101 / PAO1)); assay: Inhibition of MexXY/OPRM in Pseudomonas aeruginosa C61 assessed as bacterial growth up to 320 ug/ml incubated for 24 to 48 hrs by broth microdilution method; how it was run: as §1
[3] = target: T1, MexXY/OprM (Pseudomonas aeruginosa (strain ATCC 15692 / DSM 22644 / CIP 104116 / JCM14847 / LMG 12228 / 1C / PRS 101 / PAO1)); assay: Inhibition of MexXY/OPRM in Pseudomonas aeruginosa C104 assessed as reduction in bacterial resistance to tobramycin by measuring tobramycin MIC at 80 ug/ml incubated for 24 to 48 hrs by broth microdilution method (reference value: 32 ug/ml)
[4] = target: T1, MexXY/OprM (Pseudomonas aeruginosa (strain ATCC 15692 / DSM 22644 / CIP 104116 / JCM14847 / LMG 12228 / 1C / PRS 101 / PAO1)); assay: Inhibition of MexXY/OPRM in Pseudomonas aeruginosa C54 assessed as bacterial growth up to 320 ug/ml incubated for 24 to 48 hrs by broth microdilution method; how it was run: as §1
[5] = target: T1, MexXY/OprM (Pseudomonas aeruginosa (strain ATCC 15692 / DSM 22644 / CIP 104116 / JCM14847 / LMG 12228 / 1C / PRS 101 / PAO1)); assay: Inhibition of MexXY/OPRM in Pseudomonas aeruginosa C70 assessed as reduction in bacterial resistance to tobramycin by measuring tobramycin MIC at 80 ug/ml incubated for 24 to 48 hrs by broth microdilution method (reference value: 32 ug/ml)
[6] = target: T1, MexXY/OprM (Pseudomonas aeruginosa (strain ATCC 15692 / DSM 22644 / CIP 104116 / JCM14847 / LMG 12228 / 1C / PRS 101 / PAO1)); assay: Inhibition of MexXY/OPRM in Pseudomonas aeruginosa AR48 assessed as reduction in bacterial resistance to tobramycin by measuring fold reduction in tobramycin MIC at 80 ug/ml incubated for 24 to 48 hrs by broth microdilution method
[7] = target: T1, MexXY/OprM (Pseudomonas aeruginosa (strain ATCC 15692 / DSM 22644 / CIP 104116 / JCM14847 / LMG 12228 / 1C / PRS 101 / PAO1)); assay: Inhibition of MexXY/OPRM in Pseudomonas aeruginosa C104 assessed as bacterial growth up to 320 ug/ml incubated for 24 to 48 hrs by broth microdilution method; how it was run: as §1
[8] = target: T1, MexXY/OprM (Pseudomonas aeruginosa (strain ATCC 15692 / DSM 22644 / CIP 104116 / JCM14847 / LMG 12228 / 1C / PRS 101 / PAO1)); assay: Inhibition of MexXY/OPRM in Pseudomonas aeruginosa C70 assessed as bacterial growth up to 320 ug/ml incubated for 24 to 48 hrs by broth microdilution method; how it was run: as §1
[9] = target: T1, MexXY/OprM (Pseudomonas aeruginosa (strain ATCC 15692 / DSM 22644 / CIP 104116 / JCM14847 / LMG 12228 / 1C / PRS 101 / PAO1)); assay: Inhibition of MexXY/OPRM in Pseudomonas aeruginosa AR61 assessed as reduction in bacterial resistance to tobramycin by measuring tobramycin MIC at 80 ug/ml incubated for 24 to 48 hrs by broth microdilution method (reference value: 0.125 ug/ml)
[10] = target: T1, MexXY/OprM (Pseudomonas aeruginosa (strain ATCC 15692 / DSM 22644 / CIP 104116 / JCM14847 / LMG 12228 / 1C / PRS 101 / PAO1)); assay: Inhibition of MexXY/OPRM in Pseudomonas aeruginosa K767 assessed as reduction in bacterial resistance to tobramycin by measuring tobramycin MIC at 80 ug/ml incubated for 24 to 48 hrs by broth microdilution method (reference value: 0.25 ug/ml)
How it was run: (§2)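 Broth microdilution per CLSI, with P. aeruginosa ATCC 27853 as reference strain, in 2-fold dilution series. Plates were incubated at 37°C and read for visible growth at 24 and 48 h. Berberine stock was in 50% DMSO/50% methanol, with final DMSO kept near 1%. Berberine was tested at 10–320 µg/ml, alone or at a fixed level with serial tobramycin.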

[11] = target: T1, MexXY/OprM (Pseudomonas aeruginosa (strain ATCC 15692 / DSM 22644 / CIP 104116 / JCM14847 / LMG 12228 / 1C / PRS 101 / PAO1)); assay: Inhibition of MexXY/OPRM in Pseudomonas aeruginosa C84 assessed as reduction in bacterial resistance to tobramycin by measuring fold reduction in tobramycin MIC at 80 ug/ml incubated for 24 to 48 hrs by broth microdilution method
How it was run: (§3)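 Tobramycin MIC by CLSI broth microdilution at 37°C, read at 24 and 48 h, with and without a fixed berberine concentration selected from checkerboard assays. Berberine stock was in 50% DMSO/50% methanol, final DMSO about 1%. A 2-fold decrease in tobramycin MIC was scored as synergy.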

[12] = target: T1, MexXY/OprM (Pseudomonas aeruginosa (strain ATCC 15692 / DSM 22644 / CIP 104116 / JCM14847 / LMG 12228 / 1C / PRS 101 / PAO1)); assay: Inhibition of MexXY/OPRM in Pseudomonas aeruginosa C95 assessed as reduction in bacterial resistance to tobramycin by measuring increase in tobramycin-mediated bactericidal activity at 80 ug/ml in presence of 1XMIC to 2XMIC tobramycin measured after 2 hrs by Time-kill curve analysis
[13] = target: T1, MexXY/OprM (Pseudomonas aeruginosa (strain ATCC 15692 / DSM 22644 / CIP 104116 / JCM14847 / LMG 12228 / 1C / PRS 101 / PAO1)); assay: Inhibition of MexXY/OPRM in Pseudomonas aeruginosa C6 assessed as reduction in bacterial resistance to tobramycin by measuring fold reduction in tobramycin MIC at 80 ug/ml incubated for 24 to 48 hrs by broth microdilution method
[14] = target: T1, MexXY/OprM (Pseudomonas aeruginosa (strain ATCC 15692 / DSM 22644 / CIP 104116 / JCM14847 / LMG 12228 / 1C / PRS 101 / PAO1)); assay: Inhibition of MexXY/OPRM in Pseudomonas aeruginosa K767 assessed as bacterial growth up to 320 ug/ml incubated for 24 to 48 hrs by broth microdilution method; how it was run: as §2
[15] = target: T1, MexXY/OprM (Pseudomonas aeruginosa (strain ATCC 15692 / DSM 22644 / CIP 104116 / JCM14847 / LMG 12228 / 1C / PRS 101 / PAO1)); assay: Inhibition of MexXY/OPRM in Pseudomonas aeruginosa C73 assessed as bacterial growth up to 320 ug/ml incubated for 24 to 48 hrs by broth microdilution method; how it was run: as §1
[16] = target: T1, MexXY/OprM (Pseudomonas aeruginosa (strain ATCC 15692 / DSM 22644 / CIP 104116 / JCM14847 / LMG 12228 / 1C / PRS 101 / PAO1)); assay: Inhibition of MexXY/OPRM in Pseudomonas aeruginosa C83 assessed as reduction in bacterial resistance to tobramycin by measuring fold reduction in tobramycin MIC at 80 ug/ml incubated for 24 to 48 hrs by broth microdilution method
[17] = target: T1, MexXY/OprM (Pseudomonas aeruginosa (strain ATCC 15692 / DSM 22644 / CIP 104116 / JCM14847 / LMG 12228 / 1C / PRS 101 / PAO1)); assay: Inhibition of MexXY/OPRM in Pseudomonas aeruginosa C95 assessed as reduction in bacterial resistance to tobramycin by measuring log reduction in colony forming unit at 80 ug/ml in presence of 1XMIC to 2XMIC tobramycin measured after 24 hrs by Time-kill curve analysis
[18] = target: T1, MexXY/OprM (Pseudomonas aeruginosa (strain ATCC 15692 / DSM 22644 / CIP 104116 / JCM14847 / LMG 12228 / 1C / PRS 101 / PAO1)); assay: Inhibition of MexXY/OPRM in Pseudomonas aeruginosa C89 assessed as reduction in bacterial resistance to tobramycin by measuring tobramycin MIC at 80 ug/ml incubated for 24 to 48 hrs by broth microdilution method (reference value: >128 ug/ml); how it was run: as §2
[19] = target: T1, MexXY/OprM (Pseudomonas aeruginosa (strain ATCC 15692 / DSM 22644 / CIP 104116 / JCM14847 / LMG 12228 / 1C / PRS 101 / PAO1)); assay: Inhibition of MexXY/OPRM in Pseudomonas aeruginosa C73 assessed as reduction in bacterial resistance to tobramycin by measuring tobramycin MIC at 80 ug/ml incubated for 24 to 48 hrs by broth microdilution method (reference value: 128 ug/ml)
[20] = target: T1, MexXY/OprM (Pseudomonas aeruginosa (strain ATCC 15692 / DSM 22644 / CIP 104116 / JCM14847 / LMG 12228 / 1C / PRS 101 / PAO1)); assay: Inhibition of MexXY/OPRM in Pseudomonas aeruginosa C93 assessed as reduction in bacterial resistance to tobramycin by measuring fold reduction in tobramycin MIC at 80 ug/ml incubated for 24 to 48 hrs by broth microdilution method; how it was run: as §3
[21] = target: T1, MexXY/OprM (Pseudomonas aeruginosa (strain ATCC 15692 / DSM 22644 / CIP 104116 / JCM14847 / LMG 12228 / 1C / PRS 101 / PAO1)); assay: Inhibition of MexXY/OPRM in Pseudomonas aeruginosa C61 assessed as reduction in bacterial resistance to tobramycin by measuring fold reduction in tobramycin MIC at 80 ug/ml incubated for 24 to 48 hrs by broth microdilution method
[22] = target: T1, MexXY/OprM (Pseudomonas aeruginosa (strain ATCC 15692 / DSM 22644 / CIP 104116 / JCM14847 / LMG 12228 / 1C / PRS 101 / PAO1)); assay: Inhibition of MexXY/OPRM in Pseudomonas aeruginosa C15 assessed as reduction in bacterial resistance to tobramycin by measuring tobramycin MIC at 80 ug/ml incubated for 24 to 48 hrs by broth microdilution method (reference value: 8 ug/ml)

## COc1ccc2cc3[n+](cc2c1OC)CCc1cc2c(cc1-3)OCO2 [BERBERINE]
[1]
  inhibition: inactive
[2]
  inhibition: inactive
[3]
  MIC: 8 µg/mL
[4]
  inhibition: inactive
[5]
  MIC: 8 µg/mL
[6]
  fold change (FC): > 2
[7]
  inhibition: inactive
[8]
  inhibition: inactive
[9]
  MIC: 0.125 µg/mL
[10]
  MIC: 0.125 µg/mL
[11]
  fold change (FC): > 2
[12]
  inhibition: Active
[13]
  fold change (FC): > 2
[14]
  inhibition: inactive
[15]
  inhibition: inactive
[16]
  fold change (FC): > 2
[17]
  Activity: 2 log10CFU
[18]
  MIC: 64 µg/mL
[19]
  MIC: 64 µg/mL
[20]
  fold change (FC): > 2
[21]
  fold change (FC): > 2
[22]
  MIC: 8 µg/mL
